This data set is described as follows: Toxicity liver stage against HepG2, at 10uM. The format is cell-based. Also on record: test concentration 10 uM, cell line HepG2-A16-CD81EGFP. The note with it: human, HepG2-A16-CD81EGFP cells; read-out: INHIBITION
Summed up:
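Uninfected HepG2-A16-CD81EGFP cells, 3 × 10^3 per well, 1536-well, plated on prespotted compound at 10 μM final, parasite-free screening media added to match infected plates; puromycin 10 μM positive, DMSO 0.5% negative; run in parallel with 48 h PbLuc assay at 37 °C, 5% CO2; viability by CellTiter-Glo luminescence, normalized to controls.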
`O=C(NCC(O)c1ccccc1)Nc1cccs1` (configuration not stated): the cytotoxicity at 10 µM came out at 8.25%.

In the case of `O=c1ncn(-c2ccc(F)cc2)c2ncccc12`, the cytotoxicity at 10 µM turned out to be 0.946%.

`Cc1nc2ccccc2c(=O)n1Cc1nnnn1C1CC1`: the cytotoxicity at 10 µM was -13.8%.

On to `Cc1ccc(-c2noc([C@@H]3C[C@H](NC(=O)CC(C)(C)C)CN3C)n2)cc1`, for which the cytotoxicity at 10 µM amounted to 7.35%.

Regarding `Cn1nnnc1SCC(=O)N1CCN(C(=O)C2CC2c2cccs2)CC1` (configuration not stated), the cytotoxicity at 10 µM was 8.58%.

As to `O=C(CC1CCCCC1)N1CCOCC1CO` (configuration not stated), the cytotoxicity at 10 µM is -0.779%.

Consider `CC(C)c1nnc(C2CCN(CC(=O)Nc3cccnc3)CC2)o1`, for which the cytotoxicity at 10 µM is -5.92%.

Regarding `O=C(Nc1cnn(C2CCOCC2)c1)c1ccc2c(c1)OCO2`, the cytotoxicity at 10 µM turned out to be 3.07%.

With `Cc1ccsc1C(=O)N1CC2CC1(C(=O)NCc1ccco1)C2`, the cytotoxicity at 10 µM was -6.43%.

For `CC1c2ncc(COCC3CCOCC3)n2CCN1S(C)(=O)=O` (configuration not stated), the cytotoxicity at 10 µM was 3.11%.

For `Cc1cccc(N2CC[C@@H]3[C@@H](CO[C@H]3CNS(C)(=O)=O)C2)n1`, the cytotoxicity at 10 µM was 3.62%.

For the compound `CC(C)NC(=O)C1CN(C(=O)c2cccs2)CC12CCOCC2` (configuration not stated), the cytotoxicity at 10 µM was -3.59%.

With `c1ccc(-c2ncc3c(n2)C2(CCN(c4ncccn4)C2)COC3)cc1` (configuration not stated), the cytotoxicity at 10 µM was found to be 1.36%.

Regarding `Cn1cc(C2CC3(CCN(C(=O)c4cccs4)CC3)NC2=O)cn1` (configuration not stated), the cytotoxicity at 10 µM was determined as 1.27%.

`CNc1oc(-c2cc(S(=O)(=O)N3CCCC3)c(C)o2)nc1C#N`: the cytotoxicity at 10 µM came to 5.08%.

As to `COc1cccc(C2CC(=O)Nc3c2cnn3C(C)(C)C)c1` (configuration not stated), the cytotoxicity at 10 µM was -8.54%.

Take `COCCN1C(=O)CCC12CCN(C(=O)NC(C)C)CC2`: the cytotoxicity at 10 µM amounted to 4.45%.

For `CCS(=O)(=O)Nc1ccn(Cc2c(F)cccc2Cl)n1`, the cytotoxicity at 10 µM was 7.77%.

Regarding `COc1cc(CC2CC(c3ccc4c(c3)OCO4)=NO2)cc2c1OCO2` (configuration not stated), the cytotoxicity at 10 µM was determined as 0.69%.

For the compound `O=C(CCc1ccccc1F)NC1CCCN(c2ccccn2)C1` (configuration not stated), the cytotoxicity at 10 µM is 2.21%.

Take `c1ccc(Oc2nccnc2C2CCN(C3CCOCC3)CC2)cc1`: the cytotoxicity at 10 µM was 4.38%.

For `COCC(=O)N1CC(c2n[nH]cc2C)C1`, the cytotoxicity at 10 µM was -2.76%.

With `Cc1nccc(C2CCCN(C(=O)c3cncnc3)C2)n1` (configuration not stated), the cytotoxicity at 10 µM worked out at 4.1%.

Turning to `CCOC(=O)c1n[nH]cc1-c1cncn1CCn1nc(C)c(Cl)c1C`, the cytotoxicity at 10 µM is -15.1%.

With `NC(=O)CN1CCCC(c2nccnc2Oc2cccc(F)c2)C1` (configuration not stated), the cytotoxicity at 10 µM was -17.1%.

As for `Cc1cccc(CC(=O)NC2CCN(C(=O)NC(C)(C)C)CC2)c1`, the cytotoxicity at 10 µM is -10.4%.

As to `Cn1ccnc1CN1CCCN(C(=O)C2(C#N)CCCCC2)CC1`, the cytotoxicity at 10 µM was -2.84%.

Consider `CCC(C)(O)CNc1ccc(S(=O)(=O)C(F)F)cc1` (configuration not stated), for which the cytotoxicity at 10 µM came out at 12.2%.

For `CCC(CNS(=O)(=O)c1cccc(C(=O)OC)c1)N1CCCC1` (configuration not stated), the cytotoxicity at 10 µM was -8.93%.

Turning to `CCOCCC(=O)Nc1cccc(Cl)c1C(N)=O`, the cytotoxicity at 10 µM was -8.59%.

Regarding `NC(=O)CC1CCN(c2ncnc3cccc(F)c23)CC1`, the cytotoxicity at 10 µM is 3.39%.

For the compound `CC(NC(=O)Nc1cccnc1N1CCOCC1)c1ccccc1` (configuration not stated), the cytotoxicity at 10 µM is 2.83%.

On to `O=C(NCc1ccnc(OCC2CC2)c1)C1Cc2ccccc2O1` (configuration not stated), for which the cytotoxicity at 10 µM is -0.483%.

For `CN1CCN(C(=O)c2cccn2C)c2ccccc2C1`, the cytotoxicity at 10 µM is 7.28%.

Consider `CCc1nsc(N2CCN(C(=O)COc3ccccc3)CC2)n1`, for which the cytotoxicity at 10 µM was -3.49%.

As to `O=C(NCc1ccccc1CN1CCCCCC1)Nc1nncs1`, the cytotoxicity at 10 µM was 4.22%.

With `CC1CCCCN1C(=O)Cn1cc(I)cn1` (configuration not stated), the cytotoxicity at 10 µM stood at 0.687%.

Consider `Cc1cccc(-c2noc(CN3CCC(c4ccn[nH]4)CC3)n2)c1`, for which the cytotoxicity at 10 µM was determined as 4.13%.

For `Cc1cc(CN2CCc3cncnc3C2)on1`, the cytotoxicity at 10 µM amounted to 4.13%.

With `CCNC(=O)C1CCN(Cn2nc(-c3ccccc3)oc2=O)CC1`, the cytotoxicity at 10 µM came to 11.5%.

Regarding `Cc1ccnc(N2CCC(NCCOc3ccccc3)CC2)n1`, the cytotoxicity at 10 µM was -1.21%.

On to `Cc1cnc(CN(Cc2ccc(C#N)cc2F)C2CCN(C)C2)o1` (configuration not stated), for which the cytotoxicity at 10 µM turned out to be 0.172%.

Consider `Cc1cc(NC(C)C(=O)NCc2ccccc2)nc(-c2ccncc2)n1` (configuration not stated), for which the cytotoxicity at 10 µM is 0.563%.

As for `CS(=O)(=O)CCCOc1cccc(-n2cccn2)c1`, the cytotoxicity at 10 µM was -9.22%.

Consider `C1CCN(CCOC2CCNCC2)C1`, for which the cytotoxicity at 10 µM turned out to be 6.59%.

As for `O=C(NCC1CCS(=O)(=O)C1)Nc1ccccn1` (configuration not stated), the cytotoxicity at 10 µM is 1.54%.

In the case of `O=C(NCC1(c2cccc(F)c2)CC1)N1CCC2(CCOC2)C1` (configuration not stated), the cytotoxicity at 10 µM stood at 2.82%.

With `CN(Cc1cccs1)c1cc(N2CCCC2CO)ncn1` (configuration not stated), the cytotoxicity at 10 µM was found to be 1.26%.

Consider `CC(C(=O)NCC1(c2cccc(Br)c2)CCC1)S(C)(=O)=O` (configuration not stated), for which the cytotoxicity at 10 µM was found to be 6.88%.

Regarding `CCCSCC(=O)Nc1ncn(CC(=O)N2CCCCCC2)n1`, the cytotoxicity at 10 µM was -3.91%.

With `Cn1cccc1C1CCCN1Cc1noc(C(C)(C)C)n1` (configuration not stated), the cytotoxicity at 10 µM was -4.4%.

On to `O=S(=O)(CC1CCCCC1)NCc1ccnc(O)c1`, for which the cytotoxicity at 10 µM was determined as 6.54%.

In the case of `CCOCCCC(=O)NCCC(=O)N1CCN(c2ccccn2)CC1`, the cytotoxicity at 10 µM was -4.76%.

On to `CC1CN(C)c2ccccc2CN1C(=O)CSc1ccncc1` (configuration not stated), for which the cytotoxicity at 10 µM was -12.6%.

Regarding `CN(C)C1CCN(C(=O)c2n[nH]c3c2CCN(CC2CCC2)C3)CC1`, the cytotoxicity at 10 µM amounted to 3.48%.

With `Cc1nc[nH]c1C(=O)N1CCC2(CC1)CN(CCN(C)C)C(=O)O2`, the cytotoxicity at 10 µM was determined as 4.54%.

Take `Cc1ccccc1NC(=O)CNC(C)COc1ccccc1` (configuration not stated): the cytotoxicity at 10 µM is -0.264%.

Turning to `CN(CC1CCCCO1)c1nc2c(cc1C(N)=O)CCC2` (configuration not stated), the cytotoxicity at 10 µM is -5.64%.

On to `O=C1NCCN1CCNc1cc(-c2ccccc2)nc2ccnn12`, for which the cytotoxicity at 10 µM is -10.7%.

As for `NS(=O)(=O)CCCC(=O)N1CCC2(CC1)c1ccccc1CC2O` (configuration not stated), the cytotoxicity at 10 µM is 4.71%.

On to `O=C(CCc1cc2n(n1)CCCNC2)N1CCC(N2CCOC2=O)CC1`, for which the cytotoxicity at 10 µM worked out at 6.05%.

As for `Nc1ncc(C(=O)N2CCC3(CCCO3)CC2)c(-c2ccccc2)n1`, the cytotoxicity at 10 µM was -156%.

As to `Cc1cc(C(=O)N2CCC(c3nnc(Cn4ccnc4)n3C)CC2)cs1`, the cytotoxicity at 10 µM was -114%.

For `CC(=O)CCC(=O)N1CCC2(CC1)N=C(CCC(C)C)NC2=O`, the cytotoxicity at 10 µM was -7.14%.

Regarding `Cc1ccc2c(c1)SCC(=O)N2CC(=O)N1CCCC1c1cc(C)no1` (configuration not stated), the cytotoxicity at 10 µM is 8.32%.

`CC(C)CN1CCN(S(=O)(=O)c2cn(C)cn2)[C@H]2CS(=O)(=O)C[C@H]21`: the cytotoxicity at 10 µM was -4.07%.

`CCN1CCN(S(=O)(=O)N2CCc3ccccc3C2)[C@H]2CS(=O)(=O)C[C@H]21`: the cytotoxicity at 10 µM is -4%.

For the compound `CC(C)N1CC(c2ncc(-c3ccc4c(c3)OCCO4)[nH]2)CC1=O` (configuration not stated), the cytotoxicity at 10 µM was 0.166%.

On to `Cc1nc2ccccc2n1Cc1cc(C(=O)N(C)C2CCOC2)n[nH]1` (configuration not stated), for which the cytotoxicity at 10 µM was found to be 4.91%.

Consider `CCCc1cnc(C)nc1N1CCC(F)(F)CC1`, for which the cytotoxicity at 10 µM came to 7.46%.

Take `CCc1ccccc1OCCCN(C)C(=O)C1CCCN1C(N)=O` (configuration not stated): the cytotoxicity at 10 µM was determined as 0.369%.

Take `O=C(CCN1CCOCC1)N1CCC(Cc2ccc(CO)cc2)C1` (configuration not stated): the cytotoxicity at 10 µM is -9.47%.

Regarding `CCc1cc(CN(C)C(=O)c2cnon2)on1`, the cytotoxicity at 10 µM was determined as 9.83%.

Regarding `Cc1c(Cl)c(C(=O)N2CC[C@H](N3CCOCC3)[C@H](CCCO)C2)nn1C`, the cytotoxicity at 10 µM was -148%.

In the case of `Cc1ccc(NC2CCN(C(=O)c3ccncc3)CC2)nn1`, the cytotoxicity at 10 µM amounted to 8.85%.

`CC(Cn1cccn1)NC(=O)Nc1nncs1` (configuration not stated): the cytotoxicity at 10 µM is -1.86%.

As to `c1ccc2oc(CCCN3CCCCC3Cn3cncn3)nc2c1` (configuration not stated), the cytotoxicity at 10 µM is -10.2%.

In the case of `CCCc1cc(C(=O)NCCN2CCCS2(=O)=O)[nH]n1`, the cytotoxicity at 10 µM is -7.13%.

As to `CC(=O)N1CCCN(C(=O)NCc2cccnc2OC(C)C)CC1`, the cytotoxicity at 10 µM was -5.5%.

Take `Clc1ccc(-c2nnc(CNCCn3cccn3)o2)c(Cl)c1`: the cytotoxicity at 10 µM is -4.86%.

For `CCOc1ccc(C#N)cc1NCC(=O)OC`, the cytotoxicity at 10 µM is -19.2%.

With `Cc1nc(C)n(CC2CCCN2CCC(=O)NC2CCCC2)n1` (configuration not stated), the cytotoxicity at 10 µM was -10.4%.

As to `c1ccc(-c2nc(CN3CCn4c(nnc4C4CC4)C3)co2)cc1`, the cytotoxicity at 10 µM is -2.18%.

Take `COc1c(C2CCCN2Cc2noc(C)n2)c(C)nn1C` (configuration not stated): the cytotoxicity at 10 µM was -12.5%.

On to `CCN(CCC1CCN(C(=O)NCc2nncn2CC)CC1)CC1CC1`, for which the cytotoxicity at 10 µM was -2.75%.

Take `CC(Cn1cccn1)NC(=O)N1CCN(Cc2ccco2)CC1` (configuration not stated): the cytotoxicity at 10 µM is -20.6%.

`Cc1ccc(C(=O)Nc2ccc(S(=O)(=O)/N=C3\CCCN3C)cc2)s1`: the cytotoxicity at 10 µM was 0.174%.

Regarding `CCOc1ncccc1C(=O)NC1CCCN(c2ncccn2)C1` (configuration not stated), the cytotoxicity at 10 µM is -23.5%.

With `CC(C)c1cc(NC(=O)c2ccc(NC3CC3)nc2)[nH]n1`, the cytotoxicity at 10 µM was -8.9%.

Regarding `CC(C)(C)NC[C@@H]1CCC[C@@H]2CN(Cc3csnn3)C[C@@H]21`, the cytotoxicity at 10 µM was -134%.

Take `CC(C)CN1C[C@@H]2C(=O)N(C)C3(CCN(C(=O)C(C)C)CC3)[C@@H]2C1`: the cytotoxicity at 10 µM was 6.88%.

`O=C(c1cscn1)N1CC[C@@H]2[C@@H]1CCN2CC1CCOCC1`: the cytotoxicity at 10 µM was 5.3%.

With `CNC(=O)c1cc2c(nc1NCC(C)C)CCN(c1ccncn1)CC2`, the cytotoxicity at 10 µM amounted to 7.95%.

For `CCC(=O)N1CCC2(CC1)C(=O)N(Cc1cccnc1)CCN2C`, the cytotoxicity at 10 µM came to 2.17%.

As for `COC1COC2(CCN(Cc3ccccc3Cl)CC2)C1` (configuration not stated), the cytotoxicity at 10 µM was -14.1%.

`CN1CCN(C[C@@H]2OC[C@H]3CN(CCc4ccccc4)CC[C@H]32)CC1`: the cytotoxicity at 10 µM came to 8.84%.

For the compound `O=C(CSc1ccccn1)N1C[C@@H]2CC[C@H]1CN(Cc1cscn1)C2`, the cytotoxicity at 10 µM came to 1.93%.

The values above are taken from ChEMBL document CHEMBL4513216, “Probing the Open Global Health Chemical Diversity Library for Multistage-Active Starting Points for Next-Generation Antimalarials” (ACS Infect Dis, 2020).
